In brackets after ≈: the same amount, converted by molar mass. Activity calls are given as the source filed them. The rule behind the calls is not given here.

Experimental findings from ChEMBL document CHEMBL4823271, “Synthesis and structure-activity relationship of new chalcone linked 5-phenyl-3-isoxazolecarboxylic acid methyl esters potentially active against drug resistant Mycobacterium tuberculosis” (Eur J Med Chem, 2021) are described below.

For data set [1], the system named is Mycobacterium tuberculosis. The data set is described as follows: Antimycobacterial activity against Mycobacterium tuberculosis H37Rv ATCC 27294 assessed as reduction in bacterial growth incubated for […] by broth microdilution assay. The format is functional.
In data set [2] the test system is Mycobacterium tuberculosis. As to the kind of experiment: Antitubercular activity against Mycobacterium tuberculosis H37Rv assessed as bacterial growth inhibition after 7 days by broth microdilution assay. Particulars: 168 h, dose 0.03-64 µg/ml, time 7 day. Type of data set: functional. A digest of the protocol:
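Compounds were tested in broth microdilution from 64 downward, incubated 37 °C for 7 days, then resazurin (PrestoBlue) added. MIC is the lowest concentration preventing the blue-to-pink change, run in triplicate, reporting the value obtained at least twice of three.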
(In broth dilution the organism is exposed to a series of concentrations in liquid medium.)

Data set [3] in a line: Selectivity index, ratio of CC50 for African green monkey Vero cells to MIC for Antitubercular activity against Mycobacterium tuberculosis H37Rv. Particulars: read-out: Selectivity Index. Type of data set: toxicity. An outline of the steps: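 Selectivity index calculated as Vero CC50 (MTT, 72 h) divided by the H37Rv MIC from the resazurin broth microdilution assay.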
Data set [4] in a line: Cytotoxicity against African green monkey vero cells assessed as reduction in cell viability measured after 72 hrs by MTT assay. The format is cell-based. Particulars: chlorocebus sabaeus. A digest of the protocol:
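Vero cells seeded at ~10³ cells/well and grown 24 h at 37 °C, 5% CO₂, then exposed to compound (100 to 5 mg/l) for 72 h. MTT was added […] for 4 h and formazan dissolved in DMSO. CC50 is the lowest concentration giving 50% viability reduction. Doxorubicin was the positive control, run in triplicate.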
Background: Tetrazolium dyes change colour on reduction, which living cells bring about.

In data set [5] the test system is Mycobacteroides chelonae. As to the kind of experiment: Antimycobacterial activity against Mycobacterium chelonae ATCC 35752 assessed as visible growth inhibition incubated for 16 to 18 hrs. The format is functional, organism-based. Particulars: time 16-18 hrs.
Data set [6] deals with Mycolicibacterium fortuitum. As to the kind of experiment: Antimycobacterial activity against Mycobacterium fortuitum ATCC 6841 assessed as visible growth inhibition incubated for 16 to 18 hrs. Particulars: time 16-18 hrs. Type of data set: functional, organism-based.
The subject of data set [7] is Mycobacteroides abscessus. The data set is described as follows: Antimycobacterial activity against Mycobacterium abscessus ATCC 19977 assessed as visible growth inhibition incubated for 16 to 18 hrs. Type of data set: functional, organism-based. Particulars: time 16-18 hrs.

Consider `CC[C@@H](CO)NCCN[C@@H](CC)CO` [ETHAMBUTOL], for which the minimal inhibitory concentration (MIC) in data set [1] and in data set [2] was 1 µg/mL (≈ 4.89 µM) throughout.

As to `COC(=O)c1cc(-c2cccc(NC(=O)c3ccc(/C=C/C(=O)c4ccc(Cl)cc4Cl)cc3)c2)on1`, the selectivity ratio in data set [3] was above 80. In addition, the half-maximal cytotoxic concentration (CC50) at 72 h in data set [4] is above 40 µg/mL. In addition, the minimal inhibitory concentration (MIC) in data set [1] and in data set [2] was 0.5 µg/mL (≈ 0.959 µM) each time. Further, the result in data set [5], in data set [6] and in data set [7] was inactive.

Take `COC(=O)c1cc(-c2ccc(NC(=O)c3ccc(/C=C/C(=O)c4ccc(Cl)cc4)cc3)cc2)on1`: in data set [3], the selectivity ratio is above 1330. Moreover, the 50% cytotoxic concentration (CC50) at 72 h in data set [4] is above 80 µg/mL. Also, the minimum inhibitory concentration (MIC) in data set [1] and in data set [2] was 0.06 µg/mL (≈ 0.123 µM) in each case. The result in data set [5], in data set [6] and in data set [7] was inactive.

As for `COC(=O)c1cc(-c2cccc(NC(=O)c3ccc(/C=C/C(=O)c4ccc(N5CCOCC5)cc4)cc3)c2)on1`, the selectivity ratio in data set [3] was above 40. In addition, the CC50 at 72 h in data set [4] was above 20 µg/mL. The MIC in data set [1] stood at 5 µg/mL (≈ 9.3 µM); in data set [2], 0.5 µg/mL (≈ 0.93 µM). Moreover, the result in data set [5], in data set [6] and in data set [7] was inactive.

Consider `COC(=O)c1cc(-c2cccc(NC(=O)c3ccc(/C=C/C(=O)c4ccc(F)cc4F)cc3)c2)on1`, for which the selectivity ratio in data set [3] was above 333. Besides, the CC50 at 72 h in data set [4] is above 40 µg/mL. Also, the MIC in data set [1] and in data set [2] was 0.12 µg/mL (≈ 0.246 µM) throughout. Further, the result in data set [5], in data set [6] and in data set [7] was inactive.

Regarding `NNC(=O)c1ccncc1` [ISONIAZID], the MIC in data set [1] and in data set [2] was 0.03 µg/mL (≈ 0.219 µM) each time.

For `CO[C@H]1/C=C/O[C@@]2(C)Oc3c(C)c(O)c4c(O)c(c(/C=N/N5CCN(C)CC5)c(O)c4c3C2=O)NC(=O)/C(C)=C\C=C\[C@H](C)[C@H](O)[C@@H](C)[C@@H](O)[C@@H](C)[C@H](OC(C)=O)[C@@H]1C` [RIFAMPIN], the minimal inhibitory concentration (MIC) in data set [1] was 0.06 µg/mL (≈ 0.0729 µM); in data set [2], 0.03 µg/mL (≈ 0.0365 µM).

As to `COC(=O)c1cc(-c2cccc(NC(=O)c3ccc(/C=C/C(=O)c4cccc(Cl)c4)cc3)c2)on1`, the selectivity ratio in data set [3] was above 10. Also, the cytotoxic concentration (CC50) at 72 h in data set [4] is above 2.5 µg/mL. Also, the MIC in data set [1] and in data set [2] was 0.25 µg/mL (≈ 0.513 µM) in each case. The outcome in data set [5], in data set [6] and in data set [7] was inactive.

Turning to `COC(=O)c1cc(-c2cccc(NC(=O)c3ccc(/C=C/C(=O)c4ccc(C)cc4)cc3)c2)on1`, in data set [3], the selectivity ratio is above 160. In addition, in data set [4], the CC50 at 72 h is above 80 µg/mL. The minimal inhibitory concentration (MIC) in data set [1] worked out at 5 µg/mL (≈ 10.7 µM); in data set [2], 0.5 µg/mL (≈ 1.07 µM). The outcome in data set [5], in data set [6] and in data set [7] was inactive.

Consider `CCOC(=O)c1cc(-c2cccc(NC(=O)c3ccc(/C=C/C(=O)c4ccc(Cl)cc4)cc3)c2)on1`, for which, in data set [3], the selectivity ratio was above 160. In addition, in data set [4], the CC50 at 72 h was above 80 µg/mL. The MIC in data set [1] and in data set [2] was 0.5 µg/mL (≈ 0.998 µM) each time. For the same molecule, the result in data set [5], in data set [6] and in data set [7] was inactive.

As for `COC(=O)c1cc(-c2cccc(NC(=O)c3ccc(/C=C/C(=O)c4ccccc4C)cc3)c2)on1`, the selectivity ratio in data set [3] was above 100. The CC50 at 72 h in data set [4] is above 25 µg/mL. Further, the MIC in data set [1] and in data set [2] was 0.25 µg/mL (≈ 0.536 µM) in each case. The result in data set [5], in data set [6] and in data set [7] was inactive.

For the molecule `COC(=O)c1cc(-c2cccc(NC(=O)c3ccc(/C=C/C(=O)c4ccc(OC)cc4OC)cc3)c2)on1`, the selectivity ratio in data set [3] is above 200. Further, in data set [4], the CC50 at 72 h is above 50 µg/mL. The minimal inhibitory concentration (MIC) in data set [1] and in data set [2] was 0.25 µg/mL (≈ 0.488 µM) in each case. Moreover, the result in data set [5], in data set [6] and in data set [7] was inactive.

For the molecule `COC(=O)c1cc(-c2cccc(NC(=O)c3ccc(/C=C/C(=O)c4ccc(OC)c([N+](=O)[O-])c4)cc3)c2)on1`, in data set [3], the selectivity ratio is above 40. The CC50 at 72 h in data set [4] was above 40 µg/mL. The result in data set [5], in data set [6] and in data set [7] was inactive. Also, the MIC in data set [2] is 1 µg/mL (≈ 1.9 µM).

In the case of `CN[C@@H]1[C@H](O[C@H]2[C@H](O[C@H]3[C@H](O)[C@@H](O)[C@H](N=C(N)N)[C@@H](O)[C@@H]3N=C(N)N)O[C@@H](C)[C@]2(O)C=O)O[C@@H](CO)[C@H](O)[C@H]1O` [STREPTOMYCIN], the MIC in data set [1] stood at 2 µg/mL (≈ 3.44 µM); in data set [2], 0.5 µg/mL (≈ 0.86 µM).

As to `COC(=O)c1cc(-c2cccc(NC(=O)c3ccc(/C=C/C(=O)c4ccc(Cl)cc4)cc3)c2)on1`, the selectivity ratio in data set [3] was above 416. Also, the CC50 at 72 h in data set [4] is above 50 µg/mL. The minimum inhibitory concentration (MIC) in data set [1] and in data set [2] was 0.12 µg/mL (≈ 0.246 µM) throughout. Besides, the outcome in data set [5], in data set [6] and in data set [7] was inactive.

As for `COC(=O)c1cc(-c2cccc(NC(=O)c3ccc(/C=C/C(=O)c4ccc(C)c(F)c4)cc3)c2)on1`, the selectivity ratio in data set [3] was above 25. In addition, in data set [4], the CC50 at 72 h was above 50 µg/mL. The result in data set [5], in data set [6] and in data set [7] was inactive. For the same molecule, the MIC in data set [2] turned out to be 2 µg/mL (≈ 4.13 µM).

In the case of `CCOC(=O)c1cc(/C=C/c2c(Cl)cncc2Cl)on1`, the minimum inhibitory concentration (MIC) turned out to be 0.5 µg/mL (≈ 1.6 µM) in data set [1] and 0.18 µg/mL (≈ 0.575 µM) in data set [2].

Regarding `COC(=O)c1cc(-c2cccc(NC(=O)c3ccc(/C=C/C(=O)c4ccc(Br)cc4)cc3)c2)on1`, in data set [3], the selectivity ratio was above 2. For the same molecule, the CC50 at 72 h in data set [4] was above 20 µg/mL. Also, the outcome in data set [5], in data set [6] and in data set [7] was inactive. Further, in data set [2], the MIC amounted to 1 µg/mL (≈ 1.88 µM).

Take `COC(=O)c1cc(-c2cccc(NC(=O)c3ccc(/C=C/C(=O)c4ccccc4)cc3)c2)on1`: the selectivity ratio in data set [3] was above 50. For the same molecule, the CC50 at 72 h in data set [4] is above 50 µg/mL. Further, the result in data set [5], in data set [6] and in data set [7] was inactive. The MIC in data set [2] is 1 µg/mL (≈ 2.21 µM).

On to `COC(=O)c1cc(-c2cccc(NC(=O)c3ccc(/C=C/C(=O)c4ccc(OC)cc4)cc3)c2)on1`, for which the selectivity ratio in data set [3] was above 2.5. In data set [4], the CC50 at 72 h is above 10 µg/mL. The outcome in data set [5], in data set [6] and in data set [7] was inactive. Moreover, the MIC in data set [2] was 4 µg/mL (≈ 8.29 µM).

Take `COC(=O)c1cc(-c2cccc(NC(=O)c3ccc(C4OC4C(=O)c4ccc(Cl)cc4)cc3)c2)on1` (configuration not stated): in data set [3], the selectivity ratio is above 5. Besides, the CC50 at 72 h in data set [4] is above 20 µg/mL. Also, the outcome in data set [5], in data set [6] and in data set [7] was inactive. For the same molecule, in data set [2], the minimal inhibitory concentration (MIC) is 4 µg/mL (≈ 7.95 µM).

Consider `COC(=O)c1cc(-c2cccc(NC(=O)c3ccc(/C=C/C(=O)c4ccccc4Cl)cc3)c2)on1`, for which the selectivity ratio in data set [3] is above 100. Moreover, in data set [4], the CC50 at 72 h was above 25 µg/mL. For the same molecule, the minimal inhibitory concentration (MIC) in data set [1] and in data set [2] was 0.25 µg/mL (≈ 0.513 µM) in each case. For the same molecule, the result in data set [5], in data set [6] and in data set [7] was inactive.

Regarding `COC(=O)c1cc(-c2cccc(NC(=O)c3ccc(/C=C/C(=O)c4ccc(OC)c(OC)c4)cc3)c2)on1`, in data set [3], the selectivity ratio was above 50. Also, the CC50 at 72 h in data set [4] was above 50 µg/mL. In addition, the result in data set [5], in data set [6] and in data set [7] was inactive. Besides, in data set [2], the MIC was found to be 1 µg/mL (≈ 1.95 µM).

With `COC(=O)c1cc(-c2cccc(NC(=O)c3ccc(/C=C/C(=O)c4cccc(C(F)(F)F)c4)cc3)c2)on1`, in data set [3], the selectivity ratio was above 20. For the same molecule, in data set [4], the CC50 at 72 h is above 20 µg/mL. Further, the result in data set [5], in data set [6] and in data set [7] was inactive. Further, the MIC in data set [2] is 1 µg/mL (≈ 1.92 µM).

In the case of `COC(=O)c1cc(-c2cccc(NC(=O)c3ccc(OCc4ccc(Cl)cc4)cc3)c2)on1`, the selectivity ratio in data set [3] is above 80. The CC50 at 72 h in data set [4] was above 80 µg/mL. Moreover, the outcome in data set [5], in data set [6] and in data set [7] was inactive. Besides, in data set [2], the minimum inhibitory concentration (MIC) amounted to 1 µg/mL (≈ 2.16 µM).

Take `COC(=O)c1cc(-c2cccc(NC(=O)c3ccc(/C=C/C(=O)c4ccc([N+](=O)[O-])cc4)cc3)c2)on1`: the selectivity ratio in data set [3] is above 10. Further, the 50% cytotoxic concentration (CC50) at 72 h in data set [4] is above 20 µg/mL. Besides, the outcome in data set [5], in data set [6] and in data set [7] was inactive. For the same molecule, in data set [2], the minimum inhibitory concentration (MIC) worked out at 2 µg/mL (≈ 4.02 µM).

A word on the MIC: it is the lowest concentration that inhibits growth of the organism. Usually CC50 stands for the concentration giving 50% cytotoxicity.
